# Data published in ChEMBL document CHEMBL3259728, “Design, synthesis and biological evaluation of some novel substituted quinazolines as antitumor agents” (2014).
# How the values were obtained:
# Format in all cases: functional
# [1] = Growth inhibition of human OVCAR5 cells assessed as cell growth at 10^-8 M after 48 hrs by SRB assay; settings: OVCAR-5, 48 h, read-out: Activity
# [2] = Cytotoxicity against human UACC257 cells after 48 hrs by SRB assay; settings: UACC-257, 48 h
# In short: (§1)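 NCI 60-cell-line panel, 48 h continuous exposure to five 10-fold dilutions from 10^-4 to 10^-8 M. SRB protein staining was read spectrophotometrically, with time-zero, untreated-control and treated absorbances. GI50, TGI and LC50 were derived from the percentage-growth formulas. Values outside the tested range are expressed as more or less than the maximum or minimum concentration.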
# [3] = test system: RPMI-8226; experiment: Growth inhibition of human RPMI8226 cells assessed as cell growth at 10^-5 M after 48 hrs by SRB assay; settings: RPMI-8226, 48 h, read-out: Activity
# [4] = Growth inhibition of human HCT15 cells assessed as cell growth at 10^-7 M after 48 hrs by SRB assay; settings: HCT-15, 48 h, read-out: Activity
# [5] = Growth inhibition of human HOP92 cells assessed as cell growth at 10^-8 M after 48 hrs by SRB assay; settings: HOP-92, 48 h, read-out: Activity
# [6] = test system: SNB-75; experiment: Growth inhibition of human SNB75 cells assessed as cell growth at 10^-6 M after 48 hrs by SRB assay; settings: SNB-75, 48 h, read-out: Activity
# [7] = Growth inhibition of human OVCAR8 cells assessed as cell growth at 10^-8 M after 48 hrs by SRB assay; settings: OVCAR-8, 48 h, read-out: Activity
# [8] = test system: CAKI-1; experiment: Cytotoxicity against human CAKI-1 cells after 48 hrs by SRB assay; settings: CAKI-1, 48 h
# In short: (§2)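 NCI 60-cell-line panel of human tumour lines from nine cancer types. Continuous 48 h exposure at five 10-fold dilutions from 10^-4 to 10^-8 M, with 5-FU as positive control. SRB protein stain read spectrophotometrically at time zero, untreated control and each concentration. GI50, TGI and LC50 were derived from the [(Ti−Tz)/(C−Tz)]×100 growth relations, and out-of-range values are given as > or < the tested limits.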
# [9] = Growth inhibition of human BT549 cells assessed as cell growth at 10^-4 M after 48 hrs by SRB assay; settings: BT-549, 48 h, read-out: Activity
# In short: (§3)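 Five-dose NCI panel protocol. Each dose (10^-4 to 10^-8 M, 10-fold steps) was given as 48 h continuous exposure, and protein was measured by SRB staining. Percentage growth at each level is [(Ti−Tz)/(C−Tz)]×100, where Tz is time-zero absorbance and C is untreated control.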
# [10] = test system: ACHN; experiment: Growth inhibition of human ACHN cells assessed as cell growth at 10^-7 M after 48 hrs by SRB assay; settings: read-out: Activity; in short: as §3
# [11] = Growth inhibition of human UO31 cells assessed as cell growth at 10^-4 M after 48 hrs by SRB assay; settings: UO-31, 48 h, read-out: Activity
# [12] = test system: DU-145; experiment: Growth inhibition of human DU145 cells assessed as cell growth at 10^-5 M after 48 hrs by SRB assay; settings: DU-145, 48 h, read-out: Activity; in short: as §3
# [13] = test system: SR; experiment: Growth inhibition of human SR cells assessed as cell growth at 10^-6 M after 48 hrs by SRB assay; settings: read-out: Activity
# [14] = test system: 786-0; experiment: Cytotoxicity against human 786-0 cells after 48 hrs by SRB assay; settings: 786-0, 48 h; in short: as §2
# [15] = test system: U-251; experiment: Cytotoxicity against human U251 cells after 48 hrs by SRB assay; settings: U-251, 48 h; in short: as §1
# [16] = Growth inhibition of human SF295 cells assessed as cell growth at 10^-5 M after 48 hrs by SRB assay; settings: SF-295, 48 h, read-out: Activity
# [17] = Growth inhibition of human OVCAR4 cells assessed as cell growth at 10^-7 M after 48 hrs by SRB assay; settings: OVCAR-4, 48 h, read-out: Activity
# [18] = Growth inhibition of human SF295 cells assessed as cell growth at 10^-8 M after 48 hrs by SRB assay; settings: SF-295, 48 h, read-out: Activity
# [19] = test system: IGROV-1; experiment: Growth inhibition of human IGROV1 cells assessed as cell growth at 10^-4 M after 48 hrs by SRB assay; settings: IGROV-1, 48 h, read-out: Activity
# [20] = test system: RXF 393; experiment: Cytotoxicity against human RXF393 cells after 48 hrs by SRB assay; settings: RXF 393, 48 h; in short: as §2
# [21] = Growth inhibition of human OVCAR3 cells assessed as cell growth at 10^-6 M after 48 hrs by SRB assay; settings: OVCAR-3, 48 h, read-out: Activity
# [22] = Growth inhibition of human NCI-ADR-RES cells assessed as cell growth at 10^-5 M after 48 hrs by SRB assay; settings: read-out: Activity
# [23] = test system: MDA-MB-231; experiment: Growth inhibition of human MDA-MB-231 cells assessed as cell growth at 10^-5 M after 48 hrs by SRB assay; settings: MDA-MB-231, 48 h, read-out: Activity
# [24] = test system: SW-620; experiment: Growth inhibition of human SW620 cells assessed as cell growth at 10^-4 M after 48 hrs by SRB assay; settings: SW-620, 48 h, read-out: Activity
# [25] = Growth inhibition of human HOP92 cells assessed as cell growth at 10^-5 M after 48 hrs by SRB assay; settings: HOP-92, 48 h, read-out: Activity
# [26] = test system: NCI-H23; experiment: Cytotoxicity against human NCI-H23 cells after 48 hrs by SRB assay; settings: NCI-H23, 48 h; in short: as §2
# [27] = test system: SK-MEL-5; experiment: Growth inhibition of human SK-MEL-5 cells assessed as cell growth at 10^-8 M after 48 hrs by SRB assay; settings: SK-MEL-5, 48 h, read-out: Activity
# [28] = test system: CCRF-CEM; experiment: Growth inhibition of human CCRF-CEM cells assessed as cell growth at 10^-4 M after 48 hrs by SRB assay; settings: read-out: Activity; in short: as §3
# [29] = read-out: LC50 (the source's name)
# [30] = read-out: pLC50 (the source's name) (converted)
compound,measurement,setting,value
Cc1ccc(-c2nc3ccc(Cl)cc3c(=O)n2/N=C/c2ccccc2)cc1,growth at 0.01 µM,[1],96%
same,GI50,[2]; read-out: GI50,> 100 µM
same,CC50,[2]; [29],> 100 µM
same,TGI,[2]; read-out: TGI,> 100 µM
same,GI50,[2]; read-out: pGI50 (converted),> 100 µM
same,CC50,[2]; [30],> 100 µM
same,TGI,[2]; read-out: pTGI,> 100 µM
same,growth at 10 µM,[3],72%
same,growth at 0.1 µM,[4],92%
same,growth at 0.01 µM,[5],93%
same,growth at 1 µM,[6],64%
same,growth at 0.01 µM,[7],101%
same,GI50,[8]; read-out: GI50,4.82 µM
same,CC50,[8]; [29],> 100 µM
same,TGI,[8]; read-out: TGI,> 100 µM
same,GI50,[8]; read-out: pGI50 (converted),4.79 µM
same,CC50,[8]; [30],> 100 µM
same,TGI,[8]; read-out: pTGI,> 100 µM
same,growth at 100 µM,[9],72%
same,growth at 0.1 µM,[10],88%
same,growth at 100 µM,[11],39%
same,growth at 10 µM,[12],55%
same,growth at 1 µM,[13],52%
same,GI50,[14]; read-out: GI50,3.62 µM
same,CC50,[14]; [29],> 100 µM
same,TGI,[14]; read-out: TGI,> 100 µM
same,GI50,[14]; read-out: pGI50 (converted),3.63 µM
same,CC50,[14]; [30],> 100 µM
same,TGI,[14]; read-out: pTGI,> 100 µM
same,GI50,[15]; read-out: GI50,5.05 µM
same,CC50,[15]; [29],> 100 µM
same,TGI,[15]; read-out: TGI,> 100 µM
same,GI50,[15]; read-out: pGI50 (converted),5.01 µM
same,CC50,[15]; [30],> 100 µM
same,TGI,[15]; read-out: pTGI,> 100 µM
same,growth at 10 µM,[16],36%
same,growth at 0.1 µM,[17],96%
same,growth at 0.01 µM,[18],91%
same,growth at 100 µM,[19],25%
same,GI50,[20]; read-out: GI50,6.46 µM
same,CC50,[20]; [29],> 100 µM
same,TGI,[20]; read-out: TGI,> 100 µM
same,GI50,[20]; read-out: pGI50 (converted),6.46 µM
same,CC50,[20]; [30],> 100 µM
same,TGI,[20]; read-out: pTGI,> 100 µM
same,growth at 1 µM,[21],94%
same,growth at 10 µM,[22],48%
same,growth at 10 µM,[23],33%
same,growth at 100 µM,[24],52%
same,growth at 10 µM,[25],43%
same,GI50,[26]; read-out: GI50,100 µM
same,CC50,[26]; [29],> 100 µM
same,TGI,[26]; read-out: TGI,> 100 µM
same,GI50,[26]; read-out: pGI50 (converted),> 100 µM
same,CC50,[26]; [30],> 100 µM
same,TGI,[26]; read-out: pTGI,> 100 µM
same,growth at 0.01 µM,[27],94%
same,growth at 100 µM,[28],57%
